In BindingDB's records for doi:10.1016/s0960-894x(03)00033-7 (Astrazeneca R&D, 2003) one finds IC50 data, which are given here for one compound.

The target in assay [1] is Delta-type opioid receptor (Homo sapiens, UniProt P41143). Nature of the assay: ChEBML_145338. An excerpt: Inhibition of [125I]deltorphin binding to human delta opioid receptor from membranes of HEK293 cells
In a further assay the target is Mu-type opioid receptor (Homo sapiens, UniProt P35372). Nature of the assay: Inhibition of [125I]Enkephalin binding to human mu opioid receptor from membranes of HEK293 cells. In a few lines: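 Filter binding on membranes of HEK293 cells overexpressing human mu opioid receptor, measuring displacement of [125I]-Enkephalin. IC50 came from full dose–response curves on purified material, in single determinations.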
Chain of Mu-type opioid receptor (P35372 whole entry): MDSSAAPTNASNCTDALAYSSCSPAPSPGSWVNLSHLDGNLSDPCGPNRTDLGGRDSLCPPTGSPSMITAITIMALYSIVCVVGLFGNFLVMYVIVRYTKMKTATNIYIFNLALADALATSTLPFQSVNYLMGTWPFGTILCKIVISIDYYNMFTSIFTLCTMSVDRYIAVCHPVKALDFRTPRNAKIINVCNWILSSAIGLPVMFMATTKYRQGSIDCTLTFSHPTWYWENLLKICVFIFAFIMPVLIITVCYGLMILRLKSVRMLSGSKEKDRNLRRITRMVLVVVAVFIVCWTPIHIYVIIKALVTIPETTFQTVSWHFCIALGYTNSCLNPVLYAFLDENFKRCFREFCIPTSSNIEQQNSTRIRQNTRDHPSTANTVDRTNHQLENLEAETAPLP

For orientation: IC50 means the midpoint of a concentration-inhibition curve. A low value points to greater potency.

Chain of Delta-type opioid receptor (P41143 whole entry): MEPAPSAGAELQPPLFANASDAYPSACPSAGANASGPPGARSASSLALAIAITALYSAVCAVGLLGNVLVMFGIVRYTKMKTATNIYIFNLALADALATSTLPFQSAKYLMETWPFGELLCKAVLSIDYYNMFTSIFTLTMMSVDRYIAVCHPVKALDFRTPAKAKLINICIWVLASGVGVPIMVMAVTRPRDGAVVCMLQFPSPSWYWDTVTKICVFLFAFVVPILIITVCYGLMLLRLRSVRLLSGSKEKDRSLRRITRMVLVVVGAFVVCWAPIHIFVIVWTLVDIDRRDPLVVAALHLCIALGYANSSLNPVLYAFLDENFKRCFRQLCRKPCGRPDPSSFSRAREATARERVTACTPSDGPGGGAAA

In the case of `O=c1c(-c2ccccc2)cccn1C(CN1CCCC1)c1ccccc1` (configuration not stated) [3-Phenyl-1-(1-phenyl-2-pyrrolidin-1-yl-ethyl)-1H-pyridin-2-one], the IC50 (in assay [1]; at Mu-type opioid receptor) was over 10 µM each time.
